Hits are enriched below; roughly 1.5% of the tested compounds scored in any of these assays.
APJ antagonist: blocks the human apelin receptor APJ | P35414 | CHO-K1 APJ beta-arrestin complementation, luminescence | inhibition, % at 20 µM | 0.32% of 330,000 active | AID 2521;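 active = inhibition above about 40% at 20 µM, limit read from the data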;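 also: cells challenged with 10 nM apelin-13 agonist together with compound; plate controls were apelin-13 plus DMSO wells for no effect and DMSO wells lacking apelin-13 for full effect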
APJ ag: APJ receptor agonism | P35414 | CHO-K1 APJ PathHunter beta-arrestin, luminescence; 0% DMSO wells, 100% apelin | activation, % at 20 µM | 0.11% of 330,000 active | AID 2520;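 active = activation more than six SD over the plate average, tested at 20 µM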;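 also: 0% = DMSO alone and 100% = apelin-13 at 10 nM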
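Assay system: CHO-K1 cells stably expressing ProLink-tagged human APJ and arrestin–beta-gal acceptor. Compound dosing: 20 µM single point, 1% DMSO. Times: 16-18 h seeding, 90 min dark compound exposure, 60 min detection. Detection: beta-gal luminescence. Evaluation: APJ–arrestin association signal. Controls: negative DMSO alone, positive Apelin-13 at 10 nM.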
CCR6 antagonist: antagonists of human CCR6 receptor; P51684; CHO-K1 CCR6 PathHunter beta-arrestin, luminescence, CCL20-stimulated; inhibition, % at 20 µM; 0.49% of 340,000 active; AID 493098;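 active = compounds whose inhibition of the agonist-driven luminescence signal at 20 µM reaches about 50%, limit read from the data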;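 also: cells stimulated with CCL20 at 14 nM final; plate controls were DMSO with CCL20 for no effect and DMSO without agonist for full effect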
EBI2 block: blocks human EBI2 receptor beta-arrestin signaling | EBI2 beta-arrestin recruitment, luminescence, 7a,25-OHC stimulated | P32249 | inhibition, % at 5 µM | 0.81% of 360,000 active | AID 651636; in the data active = inhibition above about 38%;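 also: enzyme fragment complementation signal reports receptor beta-arrestin coupling in cells; 0% = agonist plus DMSO wells and 100% = wells without agonist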
CXCR6 block: CXCR6 (human) receptor inhibition; 0.36% of 360,000 active; AID 602244; O00574; inhibition, % at 20 µM; CHO-K1 PathHunter CXCR6 beta-arrestin, luminescence; in the data active = inhibition above about 34%, passing the limit was not always enough;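 also: antagonist mode with CXCL16 agonist at 10 nM final; 0% = 10 nM CXCL16 with DMSO and 100% = unstimulated wells without agonist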
Target sequence (O00574 whole entry, looked up): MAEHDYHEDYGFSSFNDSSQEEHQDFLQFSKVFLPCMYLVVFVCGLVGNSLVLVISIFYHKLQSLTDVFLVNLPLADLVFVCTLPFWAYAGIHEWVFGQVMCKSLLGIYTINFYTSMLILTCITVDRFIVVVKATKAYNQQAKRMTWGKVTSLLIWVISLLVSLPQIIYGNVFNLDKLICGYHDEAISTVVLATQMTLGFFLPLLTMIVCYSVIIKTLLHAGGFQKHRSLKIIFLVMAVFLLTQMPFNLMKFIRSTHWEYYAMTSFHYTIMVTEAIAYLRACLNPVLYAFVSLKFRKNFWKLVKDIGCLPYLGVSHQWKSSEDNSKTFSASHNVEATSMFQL
* marks the source's active call; other numbers are inactive results; / = no result given.

SMILES	APJ antagonist	APJ ag	CCR6 antagonist	EBI2 block	CXCR6 block
CN(c1ccccc1)c1nccc(=O)[nH]1	11.6	2.4	-2.9	-9.1	-10.9
O=[N+]([O-])c1cccc(/C=N\N=C2c3ccccc3-c3ccccc32)c1O	54.2*	-9.7	69.3*	-4.5	43.4*
[O-][n+]1ccc(CC(O)(C(F)(F)F)C(F)(F)F)cc1	/	/	/	3.5	-1.3
CCOC(=O)COc1ccccc1/C=C\[N+](=O)[O-]	/	/	68.9*	-17.1	44.9*
Cc1c(N/N=C(\C#N)C(=O)c2ccccc2)c(=O)n(-c2ccccc2)n1C	/	/	63.2*	10.3	35.3
Nc1c(Cl)cc2c(c1Oc1ccccc1)C(=O)c1ccccc1C2=O	5.9	2.0	22.1	10.5	37.8*
Cc1cc(C)c2c(c1)/C(=C/C(=O)c1ccc(Br)s1)C(=O)N2	-1.6	1.9	15.2	73.5*	9.3
COc1ccc(C(O)CNc2ccc(C)cc2)cc1 (centres undefined)	-15.8	14.2	15.5	66.4*	0.9
O=C1C(Br)=C(c2ccccc2)C(c2ccccc2)=C1c1ccccc1	/	/	68.3*	49.1*	20.8
COc1ccc(Nc2c(-c3ccc(C)cc3)nc3cnccn23)cc1	-10.8	-1.1	27.8	20.6	-10.5
COc1cc(C=C2C(=O)c3ccccc3C2=O)ccc1O	61.3*	-7.6	25.8	5.0	17.1
Cc1ccc(C)c(N=Nc2nc3ccccc3n2C)c1	14.8	-10.2	31.6	41.5	27.7*
COc1ccc(CCNC(=S)Nc2ccc(C(C)C)cc2)cc1	0.2	-1.1	15.5	24.3	-4.8
Cc1ccc(N(CC(=O)N2CCn3c2nc2ccccc23)S(=O)(=O)c2c(C)n[nH]c2C)cc1	-11.3	1.4	3.6	3.4	-5.4
COc1cc(/C=C/c2ccc3cccc(O)c3n2)cc(Br)c1OC	21.1	-5.8	33.9	9.9	23.4
C=CCc1cccc(/C=N/NC(=O)C(C)Nc2ccc(C)cc2)c1O (centres undefined)	9.9	-1.1	29.3	40.9*	-6.4
O=C(c1cccc([N+](=O)[O-])c1)N1CCCC(C(=O)N2CCc3ccccc3C2)C1 (centres undefined)	-44.5	-4.3	7.5	-10.2	0.1
CC(C)(C)c1csc(N/N=C/c2ccc(O)cc2)n1	-7.4	1.7	0.2	16.4	-5.7
CCOc1c(Cl)cc(/C=C/C(=O)N(CC)CC(=O)Nc2ccc(NC(C)=O)cc2)cc1OC	12.4	-2.8	3.7	10.9	-1.4
C/C=C(/CCC1NCCc2c1[nH]c1ccccc21)[Si](C)(C)C (centres undefined)	/	/	51.3*	2.8	19.1
C=CCOC(=O)C(C#N)c1nc2ccccc2nc1N1CCN(c2ccccc2OC)CC1 (centres undefined)	12.5	-2.3	52.4*	24.2	13.8
CCCCN1C(=O)C(=Nc2cccc3cnccc23)c2ccccc21	5.2	-6.2	56.5*	21.1	23.2
CCN(CC)CCn1c(NC(=O)c2ccccc2O)nc2ccccc21	26.8	-1.0	/	-5.0	57.4*
CCOC(=O)c1ccc(N=c2sc(C(=O)OC)cc(=O)n2Cc2ccc3c(c2)OCO3)cc1	15.3	-5.5	9.9	72.7*	4.9
c1ccc2c(c1)[nH]c1c3ccccc3sc21	-6.7	2.3	-13.3	-11.4	-22.3
SMILES	APJ antagonist	APJ ag	CCR6 antagonist	EBI2 block	CXCR6 block
COC(=O)c1ccc(C2C(Oc3ccc(OC)cc3)C(=O)N2CCc2ccc(OC)c(OC)c2)cc1 (centres undefined)	5.4	-3.1	4.1	19.1	5.8
COc1cc(/C=C2\SC(=S)N(NS(=O)(=O)c3ccc(C)cc3)C2=O)ccc1O	36.0	-7.3	49.6	13.0	37.2*
O=C(O)c1ccc(COc2ccc3c4c(c(=O)oc3c2)CCC4)o1	3.1	-8.5	10.1	-1.5	-5.4
Cc1c(Cl)cccc1N1C(=O)C(N2C(=O)c3cccc([N+](=O)[O-])c3C2=O)C1c1cccs1 (centres undefined)	-9.0	0.3	-36.7	48.1*	-5.6
O=C(N=Nc1c(O)[nH]c2ccc(F)cc12)C1COc2ccccc2O1 (centres undefined)	-14.4	-2.6	10.8	-1.5	1.1
CN(C)CCCN(C(=O)CCc1ccccc1)c1nc2ccc(F)cc2s1	5.5	-2.2	5.6	1.4	-5.6
Cc1cccc(Nc2ncnc3onc(-c4cccc(Cl)c4)c23)c1C	-33.2	7.6	1.7	10.6	-1.4
COc1ccc(N2CCN(C(=O)c3ccc(CNS(=O)(=O)c4ccc(C)cc4)cc3)CC2)cc1	-5.9	-4.8	9.5	3.4	3.0
Cc1cc(C)c(Nc2cc(S(=O)(=O)O)c(N)c3c2C(=O)c2ccccc2C3=O)c(C)c1	/	/	54.4*	16.7	39.2*
C=CCN(CC=C)S(=O)(=O)c1ccc(NC(=S)NC(=O)/C=C/c2cccc3ccccc23)cc1	27.5	-3.0	51.8*	18.7	3.5
N#Cc1ccc(NC(=O)Cn2cnc(S(=O)(=O)N3CCCCC3)c2)cc1	6.8	-4.0	2.2	2.5	0.9
CCc1noc(C)c1C(=O)NNC(=O)COc1ccc(Br)cc1	-4.1	4.0	10.0	10.2	-0.9
Cc1ccc(S(=O)(=O)Nc2cccc3ncccc23)s1	90.7*	-17.9	96.3*	73.5*	63.4*
COc1ccc(NC(=O)COC(=O)c2cc([N+](=O)[O-])ccc2N2CCOCC2)cc1	2.5	8.7	113.4*	1.0	10.2
Cc1cccc2c1NC(=O)/C2=C\C(=O)c1cccs1	12.0	0.0	45.6	42.6*	11.9
Cc1cccc2c1c1ccc3c(c1n2C)C(=O)C=CC3=O	/	/	88.9*	-2.9	43.7*
C(=N\Nc1nc(-c2ccccc2)cs1)/c1ccncc1	-28.7	6.0	-19.0	-3.2	-7.2
C=C(C)CSc1[nH]c(=O)cc(C)c1C#N	-4.4	-2.6	1.1	-4.8	-4.4
COc1ccc(C(=O)O/N=C2\C(=O)N(C)c3ccccc32)cc1	17.4	-2.3	59.4*	40.4	26.7
Cc1ccc(-c2nc3ccsc3c(=O)[nH]2)cc1	8.6	-1.7	10.0	-3.0	3.3
O=C(Nc1nnc(C2CC2)s1)c1cc([N+](=O)[O-])ccc1N1CCCCC1	15.8	-3.3	72.3*	11.7	19.7
Cc1c(C(=O)Nc2nc3ccccc3[nH]2)oc2ccccc12	8.2	-0.7	56.3*	8.9	20.5
CC(C)(C)OC(=O)C(Cc1ccc(OC(C)(C)C)cc1)NC(=O)CNC(=O)CNC(=O)OCc1ccccc1 (centres undefined)	4.9	1.9	20.7	-6.7	-3.9
CNC(=S)Nc1ccc(OCc2ccccc2)cc1	8.8	-2.5	10.9	-1.2	-11.2
Cc1ccc(N=C2C(=O)Nc3ccc(C)c(Br)c32)cc1	5.2	-8.6	99.2*	1.8	35.5
CN(C)c1ccc(/C=N/N=C2/NC(=O)/C(=C/c3ccc([N+](=O)[O-])cc3)S2)cc1	25.5	-2.6	52.6*	-6.6	37.6
COc1ccc(N2CCN(C(=O)c3ccc(C)cc3)CC2)c([N+](=O)[O-])c1	13.9	0.1	6.1	19.3	5.2
